# Data taken from publication PMC6220361 (Molecular Pharmaceutics, 2018).
# Like-named read-outs stand apart in the source and are kept apart here.
# Experiments:
# SP1–7 binding site [1] = assay: Dynamic PET imaging, blocking experiments; format: in vivo, Wistar rats
# How it was run: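 Healthy male Wistar rats (200–320 g) under isoflurane (3% induction, 1–2.5% maintenance, in oxygen). A 5 min CT or 15 min MRI preceded the i.v. tail-vein tracer bolus and a 60 min dynamic PET scan. Blockers were SP1–7 (5% DMSO in saline), 185 nmol·kg–1 i.p. 15 min before, or the unlabeled tracer analogue (20% EtOH in saline), 3 μmol·kg–1 slow i.v. 3 or 20 min before. Read-out was manual brain/spinal cord ROI SUV ± SD.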
# SP1–7 binding site [2] = conditions: rat spinal cord membranes preparation; cited from earlier work
# Caco-2 cell monolayer = conditions: cited from earlier work
# [3] = mouse plasma; cited from earlier work
# SP1–7 binding site [4] = conditions: read-out: binding; rat ventral tegmental area; cited from earlier work
# [5] = self-blocking, i.v. 3 μmol·kg^–1, 3 min prior to tracer
# [6] = blocker i.p. 185 nmol·kg^–1, 15 min prior to tracer
molecule,measurement,setting,value
"NC(=O)[C@@H](Cc1ccccc1)NC(=O)OCc1ccccc1 [compound 2, (R)-Benzyl (1-Amino-1-oxo-3-phenylpropan-2-yl)carbamate]",blocking of [^11C]2 brain uptake,SP1–7 binding site [1]; [5],did not show any blocking effect
same,blocking of [^11C]2 spinal cord uptake,SP1–7 binding site [1]; [5],did not show any blocking effect
"NC(=O)[C@H](Cc1ccccc1)NC(=O)OCc1ccccc1 [compound 1, (S)-Benzyl (1-Amino-1-oxo-3-phenylpropan-2-yl)carbamate]",Ki,SP1–7 binding site [2],5.2 nM
same,blocking of [^11C]1 brain uptake,"SP1–7 binding site [1]; blocker i.v. 3 μmol·kg^–1, 20 min prior to tracer",did not block brain uptake
same,blocking of [^11C]1 spinal cord uptake,"SP1–7 binding site [1]; self-blocking, 3 or 20 min prior to tracer injection",did not show any blocking
H-Arg-Pro-Lys-Pro-Gln-Gln-Phe-OH (H-RPKPQQF-OH) [SP1–7],permeability,Caco-2 cell monolayer,failed to display any measurable permeability
same,in vitro half-life,[3],4.4 min
same,blocking of [^11C]1 brain uptake,SP1–7 binding site [1]; [6],did not block brain uptake
same,blocking of [^11C]1 spinal cord uptake,SP1–7 binding site [1]; [6],moderate blocking
same,Ki,SP1–7 binding site [4],3.9 nM
